Measurements: ChEMBL document CHEMBL3227952, “Potential organ- or tumor-imaging agents. 18. Radioiodinated diamines and bisquaternaries” (J Med Chem, 1979)

What was measured:
Details in all cases: in vivo
Adrenal [1] = test: Drug uptake in Sprague-Dawley rat adrenal at 11.7 to 12.3 uCi, iv after 0.5 hrs by liquid scintillation counting; assay type: ADME, organism-based, Adrenal gland
Outline: (§1)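 Adult male Sprague-Dawley rats, 200–420 g, fed ad libitum. They got ¹²⁵I-labelled agent in saline (9.0–9.5 µCi/mg), 0.1 mL, by tail vein under ether. Five rats per time point were exsanguinated under ether. Organs were excised, rinsed, blotted and weighed. Duplicate samples were counted in a well-scintillation gamma counter (87% efficiency). Results are % administered dose/g, mean ± SEM.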

[2] = Drug uptake in Sprague-Dawley rat bone marrow at 11.7 to 12.3 uCi, iv after 0.5 hrs by liquid scintillation counting; assay type: ADME, organism-based; outline: as §1
Brain [3] = test: Drug uptake in Sprague-Dawley rat brain at 11.7 to 12.3 uCi, iv after 0.5 hrs by liquid scintillation counting; assay type: ADME, organism-based; outline: as §1
[4] = Drug uptake in Sprague-Dawley rat diaphragm at 11.7 to 12.3 uCi, iv after 0.5 hrs by liquid scintillation counting; assay type: ADME, organism-based; outline: as §1
Duodenum [5] = test: Drug uptake in Sprague-Dawley rat duodenum at 11.7 to 12.3 uCi, iv after 0.5 hrs by liquid scintillation counting; assay type: ADME, organism-based; outline: as §1
[6] = Drug uptake in Sprague-Dawley rat auricle at 11.7 to 12.3 uCi, iv after 0.5 hrs by liquid scintillation counting; assay type: ADME, organism-based; outline: as §1
[7] = Drug uptake in Sprague-Dawley rat ventricle at 11.7 to 12.3 uCi, iv after 0.5 hrs by liquid scintillation counting; assay type: ADME, organism-based, Cardiac ventricle
Outline: (§2)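 ¹²⁵I-labelled bisquaternary dissolved in saline (26 mg/2.0 mL), 9.0–9.5 μCi/mg, given in 0.1 mL via tail vein under ether to adult male Sprague-Dawley rats (200–420 g). Rats were killed by exsanguination under ether at 0.5 or 2 h. Organs were excised, rinsed, blotted and weighed, and duplicate samples were gamma-counted in a well-scintillation counter (87% efficiency). Results are % administered dose/g, mean ± SEM, five rats.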

[8] = Drug uptake in Sprague-Dawley rat intervertebral disk at 11.7 to 12.3 uCi, iv after 0.5 hrs by liquid scintillation counting; assay type: ADME, organism-based; outline: as §1
Kidney [9] = test: Drug uptake in Sprague-Dawley rat kidney at 11.7 to 12.3 uCi, iv after 0.5 hrs by liquid scintillation counting; assay type: ADME, organism-based; outline: as §1
Liver [10] = test: Drug uptake in Sprague-Dawley rat liver at 11.7 to 12.3 uCi, iv after 0.5 hrs by liquid scintillation counting; assay type: ADME, organism-based; outline: as §1
Lung [11] = test: Drug uptake in Sprague-Dawley rat lung at 11.7 to 12.3 uCi, iv after 0.5 hrs by liquid scintillation counting; assay type: ADME, organism-based; outline: as §1
[12] = Drug uptake in Sprague-Dawley rat meninges at 11.7 to 12.3 uCi, iv after 0.5 hrs by liquid scintillation counting; assay type: ADME, organism-based; outline: as §1
Pituitary gland [13] = test: Drug uptake in Sprague-Dawley rat pituitary at 11.7 to 12.3 uCi, iv after 0.5 hrs by liquid scintillation counting; assay type: ADME, organism-based; outline: as §1
Pancreas [14] = test: Drug uptake in Sprague-Dawley rat pancreas at 11.7 to 12.3 uCi, iv after 0.5 hrs by liquid scintillation counting; assay type: ADME, organism-based; outline: as §1
Spleen [15] = test: Drug uptake in Sprague-Dawley rat spleen at 11.7 to 12.3 uCi, iv after 0.5 hrs by liquid scintillation counting; assay type: ADME, organism-based; outline: as §2
Testes [16] = test: Drug uptake in Sprague-Dawley rat testes at 11.7 to 12.3 uCi, iv after 0.5 hrs by liquid scintillation counting; assay type: ADME, organism-based, Testis; outline: as §2
Thyroid gland [17] = test: Drug uptake in Sprague-Dawley rat thyroid at 11.7 to 12.3 uCi, iv after 0.5 hrs by liquid scintillation counting; assay type: ADME, organism-based; outline: as §2
[18] = Drug uptake in Sprague-Dawley rat trachea at 11.7 to 12.3 uCi, iv after 0.5 hrs by liquid scintillation counting; assay type: ADME, organism-based; outline: as §2
Blood [19] = test: Drug uptake in Sprague-Dawley rat blood at 11.7 to 12.3 uCi, iv after 0.5 hrs by liquid scintillation counting; assay type: ADME, organism-based; outline: as §1
Adrenal [20] = test: Drug uptake in Sprague-Dawley rat adrenal at 11.7 to 12.3 uCi, iv after 2 hrs by liquid scintillation counting; assay type: ADME, organism-based, Adrenal gland; outline: as §1
[21] = Drug uptake in Sprague-Dawley rat bone marrow at 11.7 to 12.3 uCi, iv after 2 hrs by liquid scintillation counting; assay type: ADME, organism-based; outline: as §1
Brain [22] = test: Drug uptake in Sprague-Dawley rat brain at 11.7 to 12.3 uCi, iv after 2 hrs by liquid scintillation counting; assay type: ADME, organism-based; outline: as §1
[23] = Drug uptake in Sprague-Dawley rat diaphragm at 11.7 to 12.3 uCi, iv after 2 hrs by liquid scintillation counting; assay type: ADME, organism-based; outline: as §1
Duodenum [24] = test: Drug uptake in Sprague-Dawley rat duodenum at 11.7 to 12.3 uCi, iv after 2 hrs by liquid scintillation counting; assay type: ADME, organism-based; outline: as §1
[25] = Drug uptake in Sprague-Dawley rat auricle at 11.7 to 12.3 uCi, iv after 2 hrs by liquid scintillation counting; assay type: ADME, organism-based; outline: as §1
[26] = Drug uptake in Sprague-Dawley rat ventricle at 11.7 to 12.3 uCi, iv after 2 hrs by liquid scintillation counting; assay type: ADME, organism-based, Cardiac ventricle; outline: as §2
[27] = Drug uptake in Sprague-Dawley rat intervertebral disk at 11.7 to 12.3 uCi, iv after 2 hrs by liquid scintillation counting; assay type: ADME, organism-based; outline: as §1
Kidney [28] = test: Drug uptake in Sprague-Dawley rat kidney at 11.7 to 12.3 uCi, iv after 2 hrs by liquid scintillation counting; assay type: ADME, organism-based; outline: as §1
Liver [29] = test: Drug uptake in Sprague-Dawley rat liver at 11.7 to 12.3 uCi, iv after 2 hrs by liquid scintillation counting; assay type: ADME, organism-based; outline: as §1
Lung [30] = test: Drug uptake in Sprague-Dawley rat lung at 11.7 to 12.3 uCi, iv after 2 hrs by liquid scintillation counting; assay type: ADME, organism-based; outline: as §1
[31] = Drug uptake in Sprague-Dawley rat meninges at 11.7 to 12.3 uCi, iv after 2 hrs by liquid scintillation counting; assay type: ADME, organism-based; outline: as §1
Pituitary gland [32] = test: Drug uptake in Sprague-Dawley rat pituitary at 11.7 to 12.3 uCi, iv after 2 hrs by liquid scintillation counting; assay type: ADME, organism-based; outline: as §1
Pancreas [33] = test: Drug uptake in Sprague-Dawley rat pancreas at 11.7 to 12.3 uCi, iv after 2 hrs by liquid scintillation counting; assay type: ADME, organism-based; outline: as §1
Spleen [34] = test: Drug uptake in Sprague-Dawley rat spleen at 11.7 to 12.3 uCi, iv after 2 hrs by liquid scintillation counting; assay type: ADME, organism-based; outline: as §2
Testes [35] = test: Drug uptake in Sprague-Dawley rat testes at 11.7 to 12.3 uCi, iv after 2 hrs by liquid scintillation counting; assay type: ADME, organism-based, Testis; outline: as §2
Thyroid gland [36] = test: Drug uptake in Sprague-Dawley rat thyroid at 11.7 to 12.3 uCi, iv after 2 hrs by liquid scintillation counting; assay type: ADME, organism-based; outline: as §2
[37] = Drug uptake in Sprague-Dawley rat trachea at 11.7 to 12.3 uCi, iv after 2 hrs by liquid scintillation counting; assay type: ADME, organism-based; outline: as §2
Blood [38] = test: Drug uptake in Sprague-Dawley rat blood at 11.7 to 12.3 uCi, iv after 2 hrs by liquid scintillation counting; assay type: ADME, organism-based; outline: as §1

Question: Which Drug uptake (Adrenal [1]) does the source give for `C[N+](C)(C)Cc1ccc(C[N+](C)(C)C)c([125I])c1.[I-].[I-]` here?
Answer: The Drug uptake was 0.094 % ID/g.

Question: And the Drug uptake [2]?
Answer: The Drug uptake was 0.132 % ID/g.

Question: And the Drug uptake (Brain [3])?
Answer: Its Drug uptake is 0.044 % ID/g.

Question: What about the Drug uptake [4] of the same molecule?
Answer: The Drug uptake was 0.08 % ID/g.

Question: And the Drug uptake (Duodenum [5])?
Answer: The Drug uptake was 0.085 % ID/g.

Question: And the Drug uptake [6]?
Answer: Its Drug uptake is 0.203 % ID/g.

Question: What about the Drug uptake [7] of the same molecule?
Answer: Its Drug uptake is 0.121 % ID/g.

Question: And the Drug uptake [8]?
Answer: Its Drug uptake is 0.607 % ID/g.

Question: And the Drug uptake (Kidney [9])?
Answer: Its Drug uptake is 3.305 % ID/g.

Question: What about the Drug uptake (Liver [10]) of the same molecule?
Answer: The Drug uptake was 0.129 % ID/g.

Question: What about the Drug uptake (Lung [11]) of the same molecule?
Answer: Its Drug uptake is 0.257 % ID/g.

Question: And the Drug uptake [12]?
Answer: Its Drug uptake is 0.467 % ID/g.

Question: What about the Drug uptake (Pituitary gland [13]) of the same molecule?
Answer: Its Drug uptake is 0.118 % ID/g.

Question: What about the Drug uptake (Pancreas [14]) of the same molecule?
Answer: The Drug uptake was 0.075 % ID/g.

Question: And the Drug uptake (Spleen [15])?
Answer: Its Drug uptake is 0.137 % ID/g.

Question: What about the Drug uptake (Testes [16]) of the same molecule?
Answer: The Drug uptake was 0.076 % ID/g.

Question: What about the Drug uptake (Thyroid gland [17]) of the same molecule?
Answer: The Drug uptake was 0.095 % ID/g.

Question: And the Drug uptake [18]?
Answer: The Drug uptake was 0.798 % ID/g.

Question: And the Drug uptake (Blood [19])?
Answer: Its Drug uptake is 0.277 % ID/g.

Question: What about the Drug uptake (Adrenal [20]) of the same molecule?
Answer: The Drug uptake was 0.043 % ID/g.

Question: And the Drug uptake [21]?
Answer: Its Drug uptake is 0.078 % ID/g.

Question: And the Drug uptake (Brain [22])?
Answer: The Drug uptake was 0.038 % ID/g.

Question: And the Drug uptake [23]?
Answer: Its Drug uptake is 0.022 % ID/g.

Question: What about the Drug uptake (Duodenum [24]) of the same molecule?
Answer: Its Drug uptake is 0.033 % ID/g.

Question: And the Drug uptake [25]?
Answer: Its Drug uptake is 0.108 % ID/g.

Question: What about the Drug uptake [26] of the same molecule?
Answer: Its Drug uptake is 0.018 % ID/g.

Question: And the Drug uptake [27]?
Answer: Its Drug uptake is 0.087 % ID/g.

Question: What about the Drug uptake (Kidney [28]) of the same molecule?
Answer: The Drug uptake was 1.834 % ID/g.

Question: What about the Drug uptake (Liver [29]) of the same molecule?
Answer: Its Drug uptake is 0.085 % ID/g.

Question: What about the Drug uptake (Lung [30]) of the same molecule?
Answer: The Drug uptake was 0.087 % ID/g.

Question: And the Drug uptake [31]?
Answer: Its Drug uptake is 0.658 % ID/g.

Question: What about the Drug uptake (Pituitary gland [32]) of the same molecule?
Answer: The Drug uptake was 0.082 % ID/g.

Question: What about the Drug uptake (Pancreas [33]) of the same molecule?
Answer: Its Drug uptake is 0.03 % ID/g.

Question: And the Drug uptake (Spleen [34])?
Answer: The Drug uptake was 0.094 % ID/g.

Question: And the Drug uptake (Testes [35])?
Answer: The Drug uptake was 0.034 % ID/g.

Question: And the Drug uptake (Thyroid gland [36])?
Answer: Its Drug uptake is 0.06 % ID/g.

Question: And the Drug uptake [37]?
Answer: Its Drug uptake is 0.089 % ID/g.

Question: And the Drug uptake (Blood [38])?
Answer: Its Drug uptake is 0.015 % ID/g.
